The source of these data is ChEMBL document CHEMBL5712901, “DOT1L inhibition blocks multiple myeloma cell proliferation by suppressing IRF4-MYC signaling” (2019).

The test system of one assay is KMS-12-PE. Description: Upregulation of DOT1L in human KMS-12-PE cells by qRT-PCR analysis. It is filed as functional, cell-based. The procedure, abridged:
(§1)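 Basal DOT1L transcript in untreated myeloma cell lines measured by qRT-PCR, normalized to ACTB; mean of 3 replicates with SEM.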

Assay [1] deals with MM1.S. Nature of the assay: Upregulation of HLA-DRB5 gene in human MM1.S cells at 1 uM for 6 days by. The settings on record: time 6.0 day. It is filed as functional, cell-based.
Assay [2] concerns MM1.S. Nature of the assay: Upregulation of MMP9 gene in human MM1.S cells at 1 uM for 6 days by. It is filed as functional, cell-based. The settings on record: time 6.0 day.
Assay [3] relates to MM1.S. Description: Upregulation of CAPG gene in human MM1.S cells at 1 uM for 6 days by. It is filed as functional, cell-based. The settings on record: time 6.0 day.
Assay [4] has as its system MM1.S. Nature of the assay: Upregulation of TP53I11 gene in human MM1.S cells at 1 uM for 6 days by. The settings on record: time 6.0 day. It is filed as functional, cell-based.
The subject of assay [5] is RPMI-8226. Nature of the assay: Upregulation of BATF3 gene in human RPMI-8226 cells at 1 uM for 6 days by. Type of assay: functional, cell-based. The settings on record: time 6.0 day.
Assay [6] concerns RPMI-8226. Nature of the assay: Upregulation of SERPINB1 gene in human RPMI-8226 cells at 1 uM for 6 days by. It is filed as functional, cell-based. The settings on record: time 6.0 day.
In assay [7] the test system is RPMI-8226. Nature of the assay: Upregulation of CFH gene in human RPMI-8226 cells at 1 uM for 6 days by. The settings on record: time 6.0 day. Type of assay: functional, cell-based.
Assay [8] deals with RPMI-8226. Description: Upregulation of IFITM1 gene in human RPMI-8226 cells at 1 uM for 6 days by. Type of assay: functional, cell-based. Conditions: time 6.0 day.
In assay [9] the test system is MM1.S. Nature of the assay: Upregulation of RGS1 gene in human MM1.S cells at 1 uM for 6 days by. The settings on record: time 6.0 day. Type of assay: functional, cell-based.
Assay [10] relates to RPMI-8226. Description: Upregulation of PTPRD gene in human RPMI-8226 cells at 1 uM for 6 days by. The settings on record: time 6.0 day. Type of assay: functional, cell-based.
Assay [11] relates to MM1.S. Nature of the assay: Upregulation of SLC9A9 gene in human MM1.S cells at 1 uM for 6 days by. Conditions: time 6.0 day. Type of assay: functional, cell-based.
The subject of assay [12] is MM1.S. Description: Upregulation of IFITM1 gene in human MM1.S cells at 1 uM for 6 days by. It is filed as functional, cell-based. Conditions: time 6.0 day.
For assay [13], the system named is MM1.S. Nature of the assay: Upregulation of POPDC2 gene in human MM1.S cells at 1 uM for 6 days by. It is filed as functional, cell-based. The settings on record: time 6.0 day.
For assay [14], the system named is MM1.S. Description: Upregulation of ZNF862 gene in human MM1.S cells at 1 uM for 6 days by. It is filed as functional, cell-based. The settings on record: time 6.0 day.
For assay [15], the system named is RPMI-8226. Nature of the assay: Downregulation of H3K79me2 level in human RPMI-8226 cells at 1 uM for 3 days by ChIP-qPCR analysis. It is filed as functional, cell-based. The settings on record: time 3.0 day. In short, it runs like this: (§2)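 ChIP-qPCR for H3K79me2 at IRF4-MYC signaling genes after 1 μM inhibitor or DMSO for 3 days. Signal normalized to input DNA. An intergenic region 28 kb upstream of KLF2 served as negative control. Mean of 3 replications ± SEM.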

Assay [16] deals with MM1.S. Description: Upregulation of ALPK1 gene in human MM1.S cells at 1 uM for 6 days by. Type of assay: functional, cell-based. Conditions: time 6.0 day.
For assay [17], the system named is MM1.S. Description: Upregulation of CAPN2 gene in human MM1.S cells at 1 uM for 6 days by. Conditions: time 6.0 day. It is filed as functional, cell-based.
The test system of assay [18] is MM1.S. Description: Upregulation of TTC39C gene in human MM1.S cells at 1 uM for 6 days by. It is filed as functional, cell-based. Conditions: time 6.0 day.
Assay [19] deals with MM1.S. Description: Upregulation of RAB37 gene in human MM1.S cells at 1 uM for 6 days by. Type of assay: functional, cell-based. The settings on record: time 6.0 day.
Assay [20] relates to MM1.S. Nature of the assay: Upregulation of CXCL10 gene in human MM1.S cells at 1 uM for 6 days by. Type of assay: functional, cell-based. The settings on record: time 6.0 day. The procedure, abridged: (§3)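 Human myeloma lines RPMI-8226 and MM.1S exposed to 1 μM DOT1L inhibitor, or DMSO, for 6 days. Whole-genome expression profiled on gene expression microarray.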
Assay [21] relates to MM1.S. Description: Upregulation of FAM200B gene in human MM1.S cells at 1 uM for 6 days by. It is filed as functional, cell-based. Conditions: time 6.0 day. The procedure, abridged:
as §3

Assay [22] relates to MM1.S. Nature of the assay: Upregulation of CMTM3 gene in human MM1.S cells at 1 uM for 6 days by. Type of assay: functional, cell-based. Conditions: time 6.0 day. In short, it runs like this:
as §3

In assay [23] the test system is RPMI-8226. Nature of the assay: Upregulation of MYO1F gene in human RPMI-8226 cells at 1 uM for 6 days by. Type of assay: functional, cell-based. The settings on record: time 6.0 day.
Assay [24] concerns MM1.S. Nature of the assay: Upregulation of CLIP2 gene in human MM1.S cells at 1 uM for 6 days by. Type of assay: functional, cell-based. The settings on record: time 6.0 day. In short, it runs like this:
as §3

The subject of assay [25] is MM1.S. Description: Upregulation of APOL4 gene in human MM1.S cells at 1 uM for 6 days by. Type of assay: functional, cell-based. The settings on record: time 6.0 day.
Assay [26] relates to RPMI-8226. Nature of the assay: Upregulation of GPD2 gene in human RPMI-8226 cells at 1 uM for 6 days by. Type of assay: functional, cell-based. Conditions: time 6.0 day. In short, it runs like this: as §3
The test system of assay [27] is RPMI-8226. Nature of the assay: Upregulation of HLA-DRB1 gene in human RPMI-8226 cells at 1 uM for 6 days by. It is filed as functional, cell-based. Conditions: time 6.0 day.
For assay [28], the system named is MM1.S. Description: Upregulation of MYOF gene in human MM1.S cells at 1 uM for 6 days by. Conditions: time 6.0 day. It is filed as functional, cell-based.
The test system of assay [29] is RPMI-8226. Nature of the assay: Upregulation of COL16A1 gene in human RPMI-8226 cells at 1 uM for 6 days by. Conditions: time 6.0 day. Type of assay: functional, cell-based. In short, it runs like this: as §3
The subject of assay [30] is MM1.S. Nature of the assay: Upregulation of CCDC74B gene in human MM1.S cells at 1 uM for 6 days by. The settings on record: time 6.0 day. Type of assay: functional, cell-based.
The test system of assay [31] is MM1.S. Nature of the assay: Upregulation of FBXO2 gene in human MM1.S cells at 1 uM for 6 days by. Type of assay: functional, cell-based. Conditions: time 6.0 day. In short, it runs like this: as §3
Assay [32] relates to RPMI-8226. Nature of the assay: Upregulation of FAM200B gene in human RPMI-8226 cells at 1 uM for 6 days by. It is filed as functional, cell-based. The settings on record: time 6.0 day. The procedure, abridged: as §3
A further assay deals with KMS-11. Description: Upregulation of DOT1L in human KMS-11 cells by qRT-PCR analysis. It is filed as functional, cell-based. In short, it runs like this: as §1
The test system of assay [33] is RPMI-8226. Nature of the assay: Upregulation of NEURL1B gene in human RPMI-8226 cells at 1 uM for 6 days by. The settings on record: time 6.0 day. Type of assay: functional, cell-based.
In assay [34] the test system is MM1.S. Nature of the assay: Upregulation of RIMBP3 gene in human MM1.S cells at 1 uM for 6 days by. Conditions: time 6.0 day. It is filed as functional, cell-based.
The subject of assay [35] is MM1.S. Description: Upregulation of NRIP1 gene in human MM1.S cells at 1 uM for 6 days by. It is filed as functional, cell-based. Conditions: time 6.0 day.
Assay [36] has as its system MM1.S. Description: Upregulation of CXCL12 gene in human MM1.S cells at 1 uM for 6 days by. Type of assay: functional, cell-based. Conditions: time 6.0 day. In short, it runs like this: as §3
For assay [37], the system named is MM1.S. Nature of the assay: Upregulation of DDIT4L gene in human MM1.S cells at 1 uM for 6 days by. Type of assay: functional, cell-based. Conditions: time 6.0 day. The procedure, abridged: as §3
For assay [38], the system named is RPMI-8226. Nature of the assay: Upregulation of BMF gene in human RPMI-8226 cells at 1 uM for 6 days by. It is filed as functional, cell-based. The settings on record: time 6.0 day.
Assay [39] concerns MM1.S. Nature of the assay: Upregulation of HLA-DMA gene in human MM1.S cells at 1 uM for 6 days by. It is filed as functional, cell-based. The settings on record: time 6.0 day. In short, it runs like this:
as §3

Assay [40] relates to MM1.S. Nature of the assay: Induction of apoptosis in human MM1.S cells assessed as necrotic cells at 1 uM for 6 days by annexin-V based propidium iodide staining based flow cytometric analysis (reference value: 1.8%). It is filed as functional. Conditions: time 6 day.
For assay [41], the system named is MM1.S. Description: Induction of cell cycle arrest in human MM1.S cells assessed as decrease in accumulation of cells at S phase at 1 uM for 6 days. Conditions: time 6.0 day. Type of assay: functional, cell-based. The procedure, abridged: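 Flow cytometric cell cycle analysis of RPMI-8226 and MM.1S cells treated with 1 μM DOT1L inhibitor or DMSO for 6 days. Sub-G1, G0-G1 and S phase populations scored. Summary is from 3 replications, mean ± SEM.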

For assay [42], the system named is RPMI-8226. Nature of the assay: Upregulation of IFN in human RPMI-8226 cells assessed as increase in IFIT1 gene at 1 uM for 6 days by qRT-PCR analysis. It is filed as functional, cell-based. Conditions: time 6.0 day.
The test system of assay [43] is MM1.S. Nature of the assay: Induction of apoptosis in human MM1.S cells assessed as early apoptotic cells at 1 uM for 6 days by annexin-V based propidium iodide staining based flow cytometric analysis (reference value: 7.39%). Conditions: time 6 day. It is filed as functional.
Assay [44] deals with RPMI-8226. Nature of the assay: Effect on human RPMI-8226 cells assessed as change in IRF4 mRNA level at 1 uM for 3 days by ChIP-qPCR analysis. The settings on record: time 3.0 day. Type of assay: functional, cell-based. The procedure, abridged:
as §2

Active and inactive are the calls of the source. No cut-off for these calls is given here.

As to `CC(C)N(CCCNC(=O)Nc1ccc(C(C)(C)C)cc1)C[C@H]1O[C@@H](n2cc(Br)c3c(N)ncnc32)[C@H](O)[C@@H]1O`, the result in the assay with KMS-12-PE, in the assay on MM1.S [1], with MM1.S [2], in the assay on MM1.S [3], in the assay with MM1.S [4] and in the assay on RPMI-8226 [5] was Active. Besides, the outcome in the assay with RPMI-8226 [6], in the assay on RPMI-8226 [7], with RPMI-8226 [8], in the assay with MM1.S [9], with RPMI-8226 [10] and in the assay with MM1.S [11] was Active. Further, the result in the assay on MM1.S [12], in the assay on MM1.S [13], in the assay on MM1.S [14], with RPMI-8226 [15], in the assay with MM1.S [16] and with MM1.S [17] was Active. For the same compound, the outcome with MM1.S [18], with MM1.S [19], in the assay with MM1.S [20], in the assay with MM1.S [21], in the assay on MM1.S [22] and in the assay on RPMI-8226 [23] was Active. Moreover, the outcome in the assay on MM1.S [24], in the assay on MM1.S [25], in the assay with RPMI-8226 [26], with RPMI-8226 [27], in the assay on MM1.S [28] and with RPMI-8226 [29] was Active. Also, the outcome in the assay on MM1.S [30], in the assay on MM1.S [31], with RPMI-8226 [32], in the assay with KMS-11, in the assay with RPMI-8226 [33] and in the assay with MM1.S [34] was Active. The result in the assay with MM1.S [35], in the assay on MM1.S [36], with MM1.S [37], with RPMI-8226 [38] and in the assay on MM1.S [39] was Active.

Turning to `CC(C)N(C[C@H]1O[C@@H](n2cnc3c(N)ncnc32)[C@H](O)[C@@H]1O)[C@H]1C[C@@H](CCc2nc3cc(C(C)(C)C)ccc3[nH]2)C1` [PINOMETOSTAT], the Activity turned out to be 2.47% in the assay with MM1.S [40] and 16.9% in the assay with MM1.S [43]. For the same compound, the result in the assay on MM1.S [41], in the assay with RPMI-8226 [42] and in the assay on RPMI-8226 [44] was Active.
